Test results as given in ChEMBL document CHEMBL2062477, “Dual-Specificity Phosphatase CDC25A/B Inhibitor Identified from a Focused Library with Nonelectrophilic Core Structure” (ACS Med Chem Lett, 2012).
Activity calls are given as the source filed them. The calls are words filed in the database; no cut-off is given here.

How the values were obtained:
tsFT210 [1] = test: Induction of apoptosis in mouse tsFT210 cells assessed as increase in subG1 population at 50 uM after 17 hrs by propidium iodide staining-based flow cytometric analysis; type: functional, cell-based; conditions: in the assay text read “after 4 hrs” for “after 17 hrs”
In short: (§1)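 tsFT210 cells synchronized at G2 by 17 h at 39 °C, then released for 4 h at 32 °C with compound (5–50 μM) or DMSO vehicle; 100 nM nocodazole reference. Cell-cycle phase distribution, including sub-G1, determined by flow cytometry.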

[2] = target: T1, M-phase inducer phosphatase 3 (Homo sapiens, UniProt P30307); test: Inhibition of CDC25C
T1 sequence (P30307 whole entry): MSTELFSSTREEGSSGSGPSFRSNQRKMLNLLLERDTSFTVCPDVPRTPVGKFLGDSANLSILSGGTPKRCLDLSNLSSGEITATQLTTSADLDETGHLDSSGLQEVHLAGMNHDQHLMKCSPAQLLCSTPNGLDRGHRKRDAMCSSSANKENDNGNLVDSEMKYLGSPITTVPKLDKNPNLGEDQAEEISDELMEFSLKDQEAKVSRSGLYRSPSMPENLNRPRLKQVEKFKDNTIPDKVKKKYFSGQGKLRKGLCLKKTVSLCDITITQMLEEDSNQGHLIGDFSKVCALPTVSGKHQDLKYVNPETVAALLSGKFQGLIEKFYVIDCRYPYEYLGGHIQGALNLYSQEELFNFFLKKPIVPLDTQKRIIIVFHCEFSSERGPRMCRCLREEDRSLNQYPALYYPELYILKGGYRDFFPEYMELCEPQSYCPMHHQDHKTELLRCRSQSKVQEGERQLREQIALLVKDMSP

[3] = Cell cycle arrest in mouse tsFT210 cells assessed as accumulation at G2/M phase by propidium iodide staining-based flow cytometric analysis; type: functional; in short: as §1
[4] = target: T2, Tyrosine-protein phosphatase non-receptor type 1 (Homo sapiens, UniProt P18031); test: Inhibition of PTP1B
T2 sequence (P18031 whole entry): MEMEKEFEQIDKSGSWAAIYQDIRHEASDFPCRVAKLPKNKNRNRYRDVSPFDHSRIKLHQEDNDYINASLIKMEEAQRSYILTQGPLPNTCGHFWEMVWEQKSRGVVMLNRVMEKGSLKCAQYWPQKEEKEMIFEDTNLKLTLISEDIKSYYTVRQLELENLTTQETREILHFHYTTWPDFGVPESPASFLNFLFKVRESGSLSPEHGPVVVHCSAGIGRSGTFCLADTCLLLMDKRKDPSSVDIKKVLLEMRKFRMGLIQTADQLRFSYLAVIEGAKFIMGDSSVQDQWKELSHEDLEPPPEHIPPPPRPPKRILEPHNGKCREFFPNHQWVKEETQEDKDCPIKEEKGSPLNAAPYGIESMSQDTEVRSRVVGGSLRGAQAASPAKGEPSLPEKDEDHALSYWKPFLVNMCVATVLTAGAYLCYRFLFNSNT

[5] = target: T3, M-phase inducer phosphatase 1 (Homo sapiens, UniProt P30304); test: Inhibition of CDC25A in presence of 2 mM DTT
T3 sequence (P30304 whole entry): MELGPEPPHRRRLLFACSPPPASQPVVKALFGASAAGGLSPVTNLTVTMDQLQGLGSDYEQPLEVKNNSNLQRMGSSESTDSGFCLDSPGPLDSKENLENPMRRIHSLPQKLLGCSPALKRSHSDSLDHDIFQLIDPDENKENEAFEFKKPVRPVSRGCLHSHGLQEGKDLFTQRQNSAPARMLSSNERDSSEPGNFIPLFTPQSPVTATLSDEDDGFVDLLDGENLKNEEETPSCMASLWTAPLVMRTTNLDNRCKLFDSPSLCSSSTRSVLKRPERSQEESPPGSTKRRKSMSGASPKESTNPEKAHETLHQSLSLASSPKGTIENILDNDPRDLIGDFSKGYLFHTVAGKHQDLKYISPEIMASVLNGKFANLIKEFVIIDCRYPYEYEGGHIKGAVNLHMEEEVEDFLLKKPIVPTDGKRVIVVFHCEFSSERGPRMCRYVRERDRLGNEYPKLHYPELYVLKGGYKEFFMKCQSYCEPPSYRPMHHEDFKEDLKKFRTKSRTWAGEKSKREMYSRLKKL
In short: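 In vitro inhibition of purified CDC25A or CDC25B with DTT concentration in the assay buffer varied.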

tsFT210 [6] = test: Inhibition of CDC25 in mouse tsFT210 cells assessed as hyperphosphorylation of CDK1 protein by Western blot analysis; type: cell-based
In short: (§2)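 G2-arrested tsFT210 cells (39 °C, 17 h) released at 32 °C for 4 h with compound or vehicle; CDK1 phosphorylation status and total CDK1 assessed by Western blotting.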

[7] = target: T3, M-phase inducer phosphatase 1; test: Inhibition of CDC25A
tsFT210 [8] = test: Induction of ROS generation in mouse tsFT210 cells at 50 uM at 32 degC for 30 min measured by flow cytometric analysis pretreated with H2DCFDA at 39 degC
[9] = target: T4, Dual specificity protein phosphatase 1 (Homo sapiens, UniProt P28562); test: Inhibition of MKP1
T4 sequence (P28562 whole entry): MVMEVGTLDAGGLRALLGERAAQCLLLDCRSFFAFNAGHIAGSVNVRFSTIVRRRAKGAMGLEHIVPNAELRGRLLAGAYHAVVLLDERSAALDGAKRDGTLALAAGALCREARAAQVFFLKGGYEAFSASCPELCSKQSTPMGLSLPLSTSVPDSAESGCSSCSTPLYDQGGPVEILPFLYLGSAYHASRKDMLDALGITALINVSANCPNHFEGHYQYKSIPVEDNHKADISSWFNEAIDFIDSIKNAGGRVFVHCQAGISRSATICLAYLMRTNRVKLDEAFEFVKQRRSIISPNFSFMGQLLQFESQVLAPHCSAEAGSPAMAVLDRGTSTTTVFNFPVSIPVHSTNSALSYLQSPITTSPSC

[10] = target: T5, Dual specificity protein phosphatase 6 (Homo sapiens, UniProt Q16828); test: Inhibition of MKP3
T5 sequence (Q16828 whole entry): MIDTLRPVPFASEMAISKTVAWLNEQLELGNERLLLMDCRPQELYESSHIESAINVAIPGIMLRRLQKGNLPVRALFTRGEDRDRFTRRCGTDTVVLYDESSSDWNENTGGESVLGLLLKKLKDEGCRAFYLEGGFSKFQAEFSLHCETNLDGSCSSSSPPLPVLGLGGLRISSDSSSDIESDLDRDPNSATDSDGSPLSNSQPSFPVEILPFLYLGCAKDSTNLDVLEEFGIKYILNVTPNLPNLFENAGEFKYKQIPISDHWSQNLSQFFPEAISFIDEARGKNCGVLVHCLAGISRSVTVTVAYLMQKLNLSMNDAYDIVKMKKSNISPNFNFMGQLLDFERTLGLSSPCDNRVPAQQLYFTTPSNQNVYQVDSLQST

[11] = target: Dual specificity protein phosphatase 3 (Homo sapiens, UniProt P51452); test: Inhibition of VHR
Chain of Dual specificity protein phosphatase 3 (P51452 whole entry): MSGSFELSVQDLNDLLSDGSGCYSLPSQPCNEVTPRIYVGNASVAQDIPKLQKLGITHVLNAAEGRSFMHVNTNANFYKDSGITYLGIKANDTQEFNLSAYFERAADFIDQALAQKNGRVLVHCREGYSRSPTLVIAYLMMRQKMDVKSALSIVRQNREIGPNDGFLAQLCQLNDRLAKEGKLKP

[12] = target: T6, M-phase inducer phosphatase 2 (Homo sapiens, UniProt P30305); test: Inhibition of CDC25B
T6 sequence (P30305 whole entry): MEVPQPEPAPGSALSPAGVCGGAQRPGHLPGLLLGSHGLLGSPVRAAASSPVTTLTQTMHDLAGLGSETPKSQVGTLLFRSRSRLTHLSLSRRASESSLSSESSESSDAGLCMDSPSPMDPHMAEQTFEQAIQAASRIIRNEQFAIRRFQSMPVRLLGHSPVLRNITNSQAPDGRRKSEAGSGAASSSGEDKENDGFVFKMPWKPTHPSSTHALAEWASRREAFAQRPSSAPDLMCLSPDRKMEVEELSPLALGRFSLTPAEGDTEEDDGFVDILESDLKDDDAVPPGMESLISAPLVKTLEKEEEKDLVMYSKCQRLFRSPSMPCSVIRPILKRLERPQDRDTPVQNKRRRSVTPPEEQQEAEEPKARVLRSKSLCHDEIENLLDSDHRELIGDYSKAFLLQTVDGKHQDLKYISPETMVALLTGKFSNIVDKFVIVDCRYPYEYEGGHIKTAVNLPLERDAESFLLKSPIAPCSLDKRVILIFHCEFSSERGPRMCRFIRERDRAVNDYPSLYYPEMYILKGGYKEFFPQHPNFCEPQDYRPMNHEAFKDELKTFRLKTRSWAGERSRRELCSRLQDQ

[13] = Cell cycle arrest in mouse tsFT210 cells assessed as accumulation at G2/M phase at 5 to 50 uM by propidium iodide staining-based flow cytometric analysis; type: functional; in short: as §1
tsFT210 [14] = test: Inhibition of CDC25 in mouse tsFT210 cells assessed as hyperphosphorylation of CDK1 protein at 50 uM by Western blot analysis; type: cell-based; in short: as §2
HL-60 = test: cells; conditions: Homo sapiens, HL-60, 48 h

Row | IC50 [2] [µM] | IC50 [4] [µM] | IC50 [5] [µM] | IC50 [7] [µM] | IC50 [9] [µM] | IC50 [10] [µM] | IC50 [11] [µM] | IC50 [12] [µM] | IC50 (HL-60) [µM] | SMILES | Activity (tsFT210 [1]) | Activity [3] | inhibition (tsFT210 [6]) | Activity (tsFT210 [8]) | Activity [13] | inhibition (tsFT210 [14])
1 | > 100 | > 100 | 16.6 | 16.6 | > 100 | > 100 | 11.4 | 8.42 | – | CCCCCCCCCCCCCCC/C(NCc1ccccc1)=C1/C(=O)OC(CO)C1=O (stereo not given) | inactive | Dose-dependent effect | Dose-dependent effect | inactive | – | –
2 | > 100 | > 100 | – | > 100 | > 100 | > 100 | 1.63 | > 100 | – | CCCCCCCCCCCCCCCC(NCc1cccc(C)c1)=C1C(=O)OC(CO)C1=O (mixture of isomers) | inactive | – | – | inactive | inactive | inactive
3 | > 100 | > 100 | 13.5 | 13.5 | > 100 | > 100 | 24.9 | – | 2.44 | CCCCCCCCCCCCCCCC(NCc1ccccc1O)=C1C(=O)OC(CO)C1=O (mixture of isomers) | inactive | Dose-dependent effect | Dose-dependent effect | inactive | – | –
